Shown is part of a subset that was picked to be rich in hits.
T cruzi intra – inhibitors of intracellular Trypanosoma cruzi, primary screen, cell-based, plate reader, single point, set 2; intracellular Trypanosoma cruzi in host cells; activity score (inhibition), % at 5.01 µM; 4.9% of 22,000 active; AID 651903, 2012; in the data active means activity score above about 55%;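 further: parasites and compound incubated about four days before reading; 0% = median of neutral control wells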
INS-1E rescue – protection of INS-1E cells from cytokine death, primary screen, ATP luminescence, single point | 0.1% of 20,000 active | INS-1E cytokine-induced death, 48 h; normalised: neutral wells 0, positive control 100 | protection from cytokine-induced ATP loss, % at 10 µM;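 active means mean replicate protection from cytokine-induced ATP loss at least 50% and at least 75% of replicates each reaching 50%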
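Assay system – rat INS-1E insulinoma cell line · Quantity – 8000 cells per well · Buffer or medium – RPMI without phenol red, 5% FBS · Schedule – 48 h co-treatment, 10 min post-lysis read · Technique – luminescent ATP assay (CellTiter-Glo)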
A1 apoptosis 2 – A1 inhibitors via caspase activation, primary screen, cell-based, luminescence, HTS, two replicates; MEF A1-2A-BIM cells, caspase-Glo luminescence, 3 h; percent of clofoctol response, DMSO zero; caspase activation, % (no concentration beside the values); 24,000 tested, under 10 active; in the data active means caspase activation above about 5.9%
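Material: A1-2A-BIM-expressing MEF cells. Buffer or medium: RPMI-1640 plus 10% FBS. Incubation: cells settled overnight, compound exposure 3 h at 37 °C, 5% CO2. Signal: Caspase-Glo 3/7 luminescence, 1 h at room temperature.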
Numbers without * were called inactive; ? = inconclusive; . = not tested or not shown.

SMILES	T cruzi intra	INS-1E rescue	A1 apoptosis 2
C[C@@H]1CN([C@H](C)CO)C(=O)c2cccc(NC(=O)Nc3ccc(C(F)(F)F)cc3)c2O[C@H]1CN(C)Cc1ccc(Oc2ccccc2)cc1	42	-4	-1
CC(C)Nc1cccnc1N1CCN(C(=O)c2cc3cc(O)ccc3[nH]2)CC1	.	.	1
C[C@H]1CN([C@@H](C)CO)C(=O)Cc2cc(NS(=O)(=O)c3ccccc3)ccc2O[C@H]1CN(C)Cc1ccc(Oc2ccccc2)cc1	39	-56	-1
COc1ccc(NC(=O)Nc2ccc3c(c2)C(=O)N([C@@H](C)CO)C[C@H](C)[C@H](CN(C)C(=O)NC2CCCCC2)O3)cc1	-9	-8	.
C[C@H](CO)N1C[C@H](C)[C@H](CN(C)Cc2ccc(C(F)(F)F)cc2)Oc2ccc(NC(=O)Cc3ccccc3)cc2C1=O	64*	.	.
Cc1ccc(S(=O)(=O)Nc2ccc3c(c2)C(=O)N([C@H](C)CO)C[C@H](C)[C@H](CN(C)C(=O)Nc2ccc(F)cc2)O3)cc1	4	.	.
C[C@@H]1CN([C@H](C)CO)C(=O)Cc2cc(NS(=O)(=O)c3ccccc3)ccc2O[C@H]1CN(C)Cc1ccc(Oc2ccccc2)cc1	40	-19	.
C[C@@H]1CN([C@@H](C)CO)C(=O)Cc2cc(NC(=O)Cc3cn(C)c4ccccc34)ccc2O[C@@H]1CN(C)Cc1ccc(C(F)(F)F)cc1	63*	0	-1
C[C@@H]1CN([C@@H](C)CO)C(=O)c2cccc(NS(=O)(=O)c3ccc(Cl)cc3)c2O[C@@H]1CN(C)Cc1ccc(C(=O)Nc2ccccc2N)cc1	39	35	.
COc1ccc(CN(C)C[C@@H]2Oc3ccc(NC(=O)Nc4cccc5ccccc45)cc3CC(=O)N([C@@H](C)CO)C[C@@H]2C)cc1	28	0	2
C[C@H](CO)N1C[C@H](C)[C@H](CN(C)Cc2ccc(C(=O)Nc3ccccc3N)cc2)Oc2ccc(NC(=O)Nc3ccc(F)cc3)cc2CC1=O	66*	31	.
C[C@H]1CN([C@@H](C)CO)C(=O)c2cc(NC(=O)Nc3cccc4ccccc34)ccc2O[C@H]1CN(C)Cc1ccc(Cl)c(Cl)c1	48	.	-1
C[C@@H]1CN([C@@H](C)CO)C(=O)c2cccc(NC(=O)Nc3ccc(C(F)(F)F)cc3)c2O[C@@H]1CN(C)CC1CC1	-17	-19	-1
C[C@@H]1CN([C@@H](C)CO)C(=O)Cc2cc(N(C)C)ccc2O[C@@H]1CN(C)Cc1ccncc1	-1	3	0
O=C(CCCCCC(=O)N/N=C/c1cc(Br)cs1)NO	.	.	1
C=CCNC(=O)[C@H]1[C@@H]2C(=O)O[C@@H](c3ccccc3)[C@@H](c3ccccc3)N2[C@@H](c2ccc(O)cc2)[C@]12C(=O)Nc1ccc(C#CC3(O)CCCCCC3)cc12	.	.	-1
C[C@@H]1CCCCO[C@H](CN(C)C(=O)C2CCCCC2)[C@@H](C)CN([C@H](C)CO)C(=O)c2cc(NC(=O)Nc3ccc(C(F)(F)F)cc3)ccc2O1	61*	-21	-1
C[C@H](CO)N1C[C@H](C)[C@@H](CN(C)C(=O)Nc2ccc(C(F)(F)F)cc2)Oc2ccc(NC(=O)Nc3ccc(C(F)(F)F)cc3)cc2C1=O	?	-103	.
C[C@H](CO)N1C[C@H](C)[C@H](CN(C)C(=O)Nc2ccc3c(c2)OCO3)Oc2ncc(C#Cc3ccc(F)cc3)cc2C1=O	-17	-3	2
C[C@H](CO)N1C[C@H](C)[C@H](CN(C)Cc2ccc(C(F)(F)F)cc2)Oc2c(NC(=O)c3ccncc3)cccc2C1=O	65*	-2	0
C[C@@H]1CN([C@@H](C)CO)C(=O)c2cccc(NC(=O)c3ccncc3)c2O[C@@H]1CN(C)Cc1ccc(-c2ccccc2)cc1	58*	-22	.
C[C@H](CO)N1C[C@H](C)[C@@H](CN(C)C(=O)Nc2ccc(C(F)(F)F)cc2)Oc2ccc(NC(=O)Nc3ccc4c(c3)OCO4)cc2CC1=O	.	.	1
NC(=O)NCC#Cc1ccc2c(c1)[C@]1(C(=O)N2)[C@H](c2ccc(OCCO)cc2)N2[C@H](c3ccccc3)[C@H](c3ccccc3)OC(=O)[C@H]2[C@@H]1C(=O)Nc1nc2ccccc2s1	.	.	-1
C[C@@H]1CN([C@@H](C)CO)C(=O)c2cccc(NC(=O)Nc3ccc(C(F)(F)F)cc3)c2O[C@H]1CN(C)Cc1ccc(Oc2ccccc2)cc1	52	-55	-1
C[C@@H]1CN([C@@H](C)CO)C(=O)c2cccc(NS(=O)(=O)c3ccc(F)cc3)c2O[C@@H]1CN(C)Cc1ccc(-c2ccccc2)cc1	66*	-68	0
SMILES	T cruzi intra	INS-1E rescue	A1 apoptosis 2
C[C@@H]1CN([C@@H](C)CO)C(=O)c2cccc(NC(=O)Nc3ccc(C(F)(F)F)cc3)c2O[C@@H]1CN(C)Cc1ccc(C(=O)Nc2ccccc2N)cc1	78*	-16	.
C[C@@H]1CCCCO[C@@H](CN(C)S(=O)(=O)c2cccs2)[C@@H](C)CN([C@@H](C)CO)C(=O)c2cc(NS(=O)(=O)c3cccs3)ccc2O1	.	.	1
C[C@H](CO)N1C[C@H](C)[C@H](CN(C)C(=O)Nc2ccc3c(c2)OCO3)Oc2ncc(C#CC(C)(C)O)cc2C1=O	-12	-11	.
C[C@@H]1CN([C@@H](C)CO)C(=O)Cc2cc(NC(=O)CCN3CCOCC3)ccc2O[C@@H]1CN(C)Cc1ccc(-c2ccccc2)cc1	-66	7	-1
O=C(O)CCCCCCC(=O)N/N=C/c1cc(O)ccc1Br	-20	6	1
C[C@@H]1CCCCO[C@H](CN(C)C(=O)Nc2ccc(C(F)(F)F)cc2)[C@H](C)CN([C@H](C)CO)C(=O)c2cc(NC(=O)c3ccccc3)ccc2O1	.	.	-1
C[C@H]1CN([C@@H](C)CO)C(=O)Cc2cc(NC(=O)Nc3ccccc3)ccc2O[C@H]1CN(C)Cc1ccc(C(=O)Nc2ccccc2N)cc1	69*	12	0
O=C(O)c1cccc(/C=N/NC(=O)c2ccccn2)c1	-12	1	-7
O=C(CCCCCCC(=O)N/N=C/c1ccccc1)NO	.	.	0
C[C@H](CO)N1C[C@H](C)[C@H](CN(C)Cc2ccccc2)Oc2ccc(NC(=O)Nc3ccc(C(F)(F)F)cc3)cc2C1=O	32*	.	.
COc1ccc(S(=O)(=O)Nc2ccc3c(c2)CC(=O)N([C@H](C)CO)C[C@@H](C)[C@@H](CN(C)Cc2ccc(C(F)(F)F)cc2)O3)cc1	65*	-46	0
O=C(NO)c1cccc(C(=O)N/N=C/c2ccc(-n3ccnc3)cc2)c1	-21	10	1
C[C@@H]1CN([C@@H](C)CO)C(=O)c2cccc(NC(=O)c3ccncc3)c2O[C@@H]1CN(C)C(=O)Nc1ccc(F)cc1	-7	10	1
C[C@@H]1CCCCO[C@H](CN(C)Cc2ccc(Cl)c(Cl)c2)[C@H](C)CN([C@@H](C)CO)C(=O)c2cc(NC(=O)Nc3ccc(F)cc3)ccc2O1	.	.	-2
C[C@@H]1CN([C@H](C)CO)C(=O)Cc2cc(NC(=O)Cc3ccccc3)ccc2O[C@@H]1CN(C)Cc1ccc(Cl)c(Cl)c1	76*	-75	-1
C[C@H](CO)N1C[C@H](C)[C@@H](CN(C)Cc2ccc(-c3ccccc3)cc2)Oc2c(NC(=O)c3ccc(-c4nccs4)cc3)cccc2C1=O	81*	-29	.
Cc1ccc(S(=O)(=O)N(C)C[C@@H]2Oc3ccc(NC(=O)c4ccncc4)cc3C(=O)N([C@H](C)CO)C[C@@H]2C)cc1	63*	-1	.
COc1ccc(NC(=O)Nc2ccc3c(c2)CC(=O)N([C@H](C)CO)C[C@H](C)[C@@H](CN(C)Cc2ccc(C(F)(F)F)cc2)O3)cc1	.	.	1

Bioassay records from PubChem BioAssay.
